# Screening results from PubChem BioAssay.
# Rows were chosen to be rich in hits. Some 1.9% of all compounds tested hit in one or more screens of this group.
# Hep lipid drop: hepatic lipid droplet formation modulation. 240,000 tested, 0.4% active. inhibition, % at 6.5 µM. AID 1656. AML12 mouse hepatocytes, oleate lipid droplets, BODIPY imaging;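 active = lipid droplet intensity inhibited by at least 50%, with more than 500 cells counted; inconclusive = wells with under 300 cells, treated as cytotoxic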
#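 Assay system: AML12 hepatocytes (mouse); Probe or stimulus: oleic acid at 100 µM to induce lipid droplet formation; Dosing: compound at 6.5 µM only; Schedule: compound with oleate, overnight; Detection: fluorescence imaging, 20x objective, two fields per well; Measure: % inhibition of lipid droplet signal.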
# APP 5UTR inh: APP translation inhibition; SH-SY5Y APP 5'UTR-luciferase reporter, luminescence; inhibition, % at 2 µM; 190,000 tested, 0.82% active; AID 1285;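 active = inhibition above a set limit, derived from the sample mean plus 3 SD, cut at about 45% in these data; inconclusive = one replicate passes the limit while the other fails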
# aSyn 5UTR inh: 5' untranslated region of α-synuclein, MLPCN primary screen; alpha-synuclein 5'UTR reporter, inhibitor activity; inhibition, % (tested at 7.5 µM); 300,000 tested, 0.82% active; AID 1813; in the data active = inhibition above about 60%; inconclusive = no clear call, values can overlap the other calls;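 also: H4 neuroglioblastoma cells stably carrying SNCA 5'UTR luciferase fusion; 0% = DMSO wells and 100% = positive control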
# 697 NFkB inh: lowers PMA/ionomycin-induced NF-kB signal in 697 B cells | 697 B-cell NF-kB luciferase reporter, 16 h | inhibition, % at 4 µM | 330,000 tested, 0.33% active | AID 435022; in the data active = inhibition above about 35%
# Jurkat NFkB inh: lowers PMA/ionomycin-induced NF-kB signal in Jurkat cells | PMA/ionomycin-induced NF-kB luciferase reporter, luminescence | inhibition, % at 4 µM | 330,000 tested, 0.53% active; in the data active = inhibition above about 50%
# TAG inh: triacylglycerol accumulation inhibition | H9c2 cells, Nile Red lipid (TAG) fluorescence; cells loaded with 200 µM oleic acid | inhibition, % at 12.5 µM | 230,000 tested, 0.66% active | AID 651582;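 active = pattern-corrected inhibition of lipid staining of at least 50% with the nuclear-stain viability signal not falling by more than 50%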;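 also: 0% = DMSO wells and 100% = triacsin C control wells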
# * = called active by the depositor; ? = inconclusive; / = no result given.
SMILES,Hep lipid drop,APP 5UTR inh,aSyn 5UTR inh,697 NFkB inh,Jurkat NFkB inh,TAG inh
Cc1ccc(C(C)C)c(OCc2ccc(C(=O)N/N=C/c3ccc(O)cc3O)cc2)c1,-31.2,74.7*,95.8*,/,/,/
CCOc1ccc(S(=O)(=O)Oc2ccc3ccccc3c2)cc1,8.4,1.2,-29.6,-11.5,2.6,/
Cc1ccn2c(Nc3ccc4c(c3)OCO4)c(-c3ccccn3)nc2c1,-34.7,52.4*,-50.4,-41.4,-7.5,/
CCNC(=O)C1(C)CCCN(C(=O)C2(c3ccc(Cl)cc3)CCCC2)C1 (stereo unspecified),/,/,/,/,/,-1.1
Cc1ccc(-c2nc(CSCC(=O)NCC3CCCO3)c(C)o2)cc1 (stereo unspecified),19.7,/,13.2,17.2,-8.2,/
CCN(CC)S(=O)(=O)c1cccc(C(=O)N/N=C(\C)c2ccc(O)cc2O)c1,28.6,44.4,110.6*,4.6,24.6,29.3
CC(=O)N(C1=C(N)C(=O)c2ccccc2C1=O)c1ccccc1,-2.9,/,78.2*,7.7,4.3,/
Cc1nn(-c2ccc3ccccc3c2)c(=O)c2ccccc12,0.4,-142.3,-183.0,-104.7,-77.8,-45.4
O=C(C1=NN(c2ccccc2)C(=O)CC1)N1CCc2ccccc2C1,-7.9,/,26.7,9.5,14.1,/
O=C(NCc1ccccc1)C1CCN(S(=O)(=O)N2CCCCCC2)CC1,0.5,6.6,-15.3,1.1,0.2,/
COc1ccc(/C=C/C(=O)Nc2ccccc2C(=O)N2CCCC2)cc1,/,-15.3,-86.4,-45.0,-15.9,/
CC1CCCCN1S(=O)(=O)c1ccc(S(=O)(=O)N(Cc2ccccc2)Cc2ccco2)cc1 (stereo unspecified),-88.9,57.9*,16.5,-7.0,17.0,/
COc1cc(C(=O)NNC(=O)C2CC=CCC2C(=O)O)cc(OC)c1OC (stereo unspecified),13.6,64.8*,5.2,/,/,/
Cc1ccc(OCc2nc(C#N)c(NCc3ccc4c(c3)OCO4)o2)cc1,/,67.0*,-0.2,-5.9,-0.3,-16.8
CCNc1ccc(C(=O)OCC)cc1NC(=O)c1cccc(N(C)C)c1,/,81.1*,34.6,-20.0,32.3,/
O=C(c1ccc(Cl)nc1)c1cccs1,-5.3,/,7.3,3.5,-6.6,/
COc1ccc(N/N=C(\C=N\O)C(=O)c2ccc(OC)cc2)cc1,3.1,87.7*,6.1,-60.1,49.7,41.2
COc1cc(NC(=O)CSc2ccc(-c3ccccn3)nn2)cc(OC)c1,-22.9,/,49.4,-8.3,6.6,-9.5
CCN1CCN(Cc2ccc(NC(=O)c3ccc(C)c(/C=C/c4cnc(Nc5cc(N6CCNCC6)nc(C)n5)cn4)c3)cc2C(F)(F)F)CC1,/,/,110.2*,11.8,-71.7,-135.5
Cc1[nH]c2ccccc2c1C1=CC(=O)C=CC1=O,/,/,/,/,/,6.1
O=c1[nH]c2cnn(-c3ccccc3)c2c(=O)n1O,/,/,/,/,/,5.1
COc1ccc(CN2C[C@@H](CO)O[C@@H](n3cnc4c(NCc5cc(OC)c(OC)c(OC)c5)ncnc43)C2)cc1,/,/,/,/,/,26.6
CC(C)CCCCCCCCCCCCC(=O)NCC(=O)NC1C(C)OC(Nc2ncnc3nc[nH]c23)C(O)C1O (stereo unspecified),/,/,/,/,/,71.6*
CSc1nsc(SCC(=O)N2CCN(c3ccccc3)CC2)n1,-4.1,-23.8,15.7,10.4,6.0,2.4
O=c1c2ccccc2c(C=Nc2ccccc2O)c(O)n1-c1nccs1,11.7,/,-7.8,4.5,-3.0,5.4
SMILES,Hep lipid drop,APP 5UTR inh,aSyn 5UTR inh,697 NFkB inh,Jurkat NFkB inh,TAG inh
OCCNc1cnc2ccccc2n1,23.9,49.2*,-16.6,-10.2,-16.7,1.9
FC(F)(F)c1cccc(NC(=S)N(CCCN2CCCC2)Cc2cccn2Cc2ccc(Cl)cc2)c1,-13.2,-19.1,-1.4,6.5,-3.1,129.8
COC(=O)Cc1ccc(NC(=O)c2ccccc2Cl)cc1,-2.4,8.9,27.9,34.3,-1.5,7.5
CCN(CC(=O)NC1CCS(=O)(=O)C1)S(=O)(=O)c1ccc(Cl)c(C(F)(F)F)c1 (stereo unspecified),/,/,/,2.3,5.0,4.0
COc1ccc(N/N=C(/N=Nc2nc(C)cc(=O)[nH]2)c2ccccc2)cc1,-70.5,-37.7,85.1*,-131.9,-15.1,15.6
COCCNC(=O)C1(C)CCN(Cc2ccc(C(C)C)cc2)C1 (stereo unspecified),/,/,/,/,/,-0.8
Cc1ccccc1CS(=O)(=O)c1nnc([C@H](Cc2ccccc2)NC(=O)OC(C)(C)C)o1,/,69.9*,20.4,-17.7,14.5,/
COc1cccc(N2CCN(CC(=O)N3CCN(S(=O)(=O)c4ccc(Cl)cc4)CC3)CC2)c1,/,/,/,8.6,15.2,1.9
Cc1cc(=O)[nH]c(N=N/C(=N/Nc2ccccc2C)c2ccccc2)n1,-15.4,4.1,81.6*,-33.0,23.2,11.4
Cc1[nH]c2ccccc2c1/C=N/Nc1nc2ccccc2[nH]1,-30.5,/,-228.4,-31.5,-44.5,64.3*
